From ChEMBL document CHEMBL1629690, “Development of hexadecyloxypropyl tenofovir (CMX157) for treatment of infection caused by wild-type and nucleoside/nucleotide-resistant HIV” (Antimicrob Agents Chemother, 2010) come the findings set out here.

The subject of series [1] is PBMC. In words: Cellular uptake in PHA/IL-2-stimulated human PBMC at 0.01 uM assessed as TFV-diphosphate after 24 hrs by MS/MS analysis. The series is classed as ADME, cell-based. The essentials: (§1)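 PHA/IL-2-stimulated PBMCs at 2 × 10^6 cells/ml (5 × 10^7 per flask) were exposed for 24 h at 37°C. Cells were washed three times in cold 0.9% NaCl and counted by trypan blue. Aliquots of 1 × 10^7 cells were pelleted. TFV, TFV-MP and TFV-PP were separated by ion-pairing reverse-phase gradient LC and detected by positive electrospray. Results are given as pmol/10^6 cells.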

The subject of series [2] is PBMC. As to the kind of experiment: Cellular uptake in PHA/IL-2-stimulated human PBMC at 0.1 uM assessed as TFV level after 24 hrs by MS/MS analysis. The series is classed as ADME, cell-based. The note with it: BLD = below limit of detection. The essentials:
as §1

In series [3] the test system is Human immunodeficiency virus 1. As to the kind of experiment: Antiviral activity against HIV1 subtype C isolate 91IN101 infected in human PBMC after 48 to 72 hrs by MTS assay. The series is classed as functional, organism-based. As to conditions: Human immunodeficiency virus 1, isolate 93IN101; in the assay text read “93IN101” for “91IN101”. The essentials:
(§2)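 Fresh donor PBMCs, HIV- and HBV-seronegative, were stimulated with 4 μg/ml PHA for 48 to 72 h and kept on 20 U/ml rhIL-2. Cells pooled from at least two donors were seeded at 5 × 10^4 per well and infected at MOI ~0.1. Nine compound concentrations were run in triplicate wells for 7 days.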

For series [4], the system named is Human immunodeficiency virus 1. As to the kind of experiment: Antiviral activity against HIV1 subtype B isolate 92TH014 infected in human MDM […] by MTS assay. The series is classed as functional, organism-based. The note with it: Human immunodeficiency virus 1, isolate 92TH014. On the technique in general: Formazan colour is commonly taken as a measure of viable cells.

Series [5] relates to PBMC. As to the kind of experiment: Cellular uptake in PHA/IL-2-stimulated human PBMC at 10 uM assessed as TFV level after 24 hrs by MS/MS analysis. The series is classed as ADME, cell-based. The essentials:
(§3)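 PHA-stimulated (4 μg/ml PHA, 48 to 72 h; 20 U/ml rhIL-2) human PBMCs at 2 × 10^6 cells/ml in RPMI 1640 with 15% FBS, given tenofovir or prodrug (final 0.01 to 10 μM) for 24 h at 37°C. Cells washed three times in cold 0.9% NaCl, counted, and 1 × 10^7 cell aliquots pelleted. TFV, TFV-MP and TFV-PP were separated by ion-pairing reverse-phase LC and detected by positive-ion electrospray MS. Output is pmol per 10^6 cells.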

Series [6] concerns Human immunodeficiency virus 1. In words: Antiviral activity against HIV1 subtype C isolate 93MW959 infected in human PBMC after 48 to 72 hrs by MTS assay. The note with it: Human immunodeficiency virus 1, isolate 93MW959. Format: functional, organism-based. An outline of the steps:
as §2

In series [7] the test system is Human immunodeficiency virus 1. In words: Antiviral activity against HIV1 subtype B isolate Ba-L infected in human PBMC after 48 to 72 hrs by MTS assay. The series is classed as functional, organism-based. As to conditions: Human immunodeficiency virus 1, isolate Ba-L. The essentials: as §2
For series [8], the system named is PBMC. As to the kind of experiment: Cellular uptake in human PBMC at 1 uM assessed as TFV level after 24 hrs by MS/MS analysis. The series is classed as ADME, cell-based. An outline of the steps:
(§4)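 Human PBMCs, unstimulated or PHA/IL-2-stimulated, at 2 × 10^6 cells/ml in RPMI 1640 with 15% FBS, exposed 24 h at 37°C to final 0.01, 0.1, 1.0 or 10 μM of the prodrug, or 1.0 or 10 μM tenofovir. After cold saline washes the cells were counted and 1 × 10^7-cell pellets made. TFV, TFV-MP and TFV-PP were measured by ion-pairing LC with positive-ion electrospray MS as pmol/10^6 cells.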

Series [9] has as its system PBMC. As to the kind of experiment: Cellular uptake in human PBMC at 0.1 uM assessed as TFV-monophosphate after 24 hrs by MS/MS analysis. The series is classed as ADME, cell-based. The note with it: BLD = below limit of detection. An outline of the steps:
as §4

For series [10], the system named is Human immunodeficiency virus 1. In words: Antiviral activity against HIV1 group O isolate BCF01 infected in human PBMC after 48 to 72 hrs by MTS assay. As to conditions: Human immunodeficiency virus 1, isolate BCF01. Format: functional, organism-based. An outline of the steps: as §2
The test system of series [11] is Human immunodeficiency virus 1. As to the kind of experiment: Antiviral activity against HIV1 group O isolate BCF03 infected in human PBMC after 48 to 72 hrs by MTS assay. Format: functional, organism-based. As to conditions: Human immunodeficiency virus 1, isolate BCF03. An outline of the steps: as §2
The subject of series [12] is PBMC. As to the kind of experiment: Cellular uptake in human PBMC at 0.01 uM assessed as TFV-monophosphate after 24 hrs by MS/MS analysis. Format: ADME, cell-based. The note with it: BLD = below limit of detection. The essentials:
as §4

Series [13] relates to PBMC. In words: Cellular uptake in PHA/IL-2-stimulated human PBMC at 0.01 uM assessed as TFV-monophosphate after 24 hrs by MS/MS analysis. The note with it: BLD = below limit of detection. The series is classed as ADME, cell-based. An outline of the steps: as §1
Series [14] relates to PBMC. As to the kind of experiment: Cellular uptake in human PBMC at 0.01 uM assessed as TFV-diphosphate after 24 hrs by MS/MS analysis. The series is classed as ADME, cell-based. The essentials:
as §4

Series [15] deals with Human immunodeficiency virus 1. As to the kind of experiment: Antiviral activity against HIV1 isolate JR-CSF infected in human PBMC after 48 to 72 hrs by MTS assay in presence of 10% human serum. The series is classed as functional. The note with it: Human immunodeficiency virus 1, JRCSF ISOLATE. An outline of the steps: (§5)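 This is the PHA/IL-2 PBMC assay run with JR-CSF preincubated with 8 × 10^6 pooled cells for 1 h at 37°C. Cells were then spinoculated at 200 × g for 1 h and held 2 h more. Infected cells (2.5 × 10^4) were added, without virus washout, to wells holding uninfected PBMCs and compound. Medium had 15% FBS, plus 0, 10, 15, 20 or 30% human serum.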

Series [16] has as its system Human immunodeficiency virus 1. As to the kind of experiment: Antiviral activity against HIV1 isolate JR-CSF infected in human PBMC after 48 to 72 hrs by MTS assay in presence of 30% human serum. Format: functional. As to conditions: Human immunodeficiency virus 1, JRCSF ISOLATE. An outline of the steps:
as §5

In series [17] the test system is PBMC. As to the kind of experiment: Cellular uptake in PHA/IL-2-stimulated human PBMC at 0.1 uM assessed as TFV-monophosphate after 24 hrs by MS/MS analysis. Format: ADME, cell-based. As to conditions: BLD = below limit of detection. An outline of the steps:
as §1

Series [18] deals with Human immunodeficiency virus 1. In words: Antiviral activity against HIV1 subtype B isolate 96USHIPS7 infected in human PBMC after 48 to 72 hrs by MTS assay. The series is classed as functional, organism-based. As to conditions: Human immunodeficiency virus 1, isolate 96USHIPS7. An outline of the steps:
as §2

Series [19] deals with PBMC. As to the kind of experiment: Cellular uptake in human PBMC at 0.1 uM assessed as TFV level after 24 hrs by MS/MS analysis. Format: ADME, cell-based. An outline of the steps: as §4
Series [20] deals with Human immunodeficiency virus 1. As to the kind of experiment: Antiviral activity against HIV1 subtype B isolate Ba-L infected in human MDM […] by MTS assay. Format: functional, organism-based. The note with it: Human immunodeficiency virus 1, isolate Ba-L.
The subject of series [21] is Human immunodeficiency virus 1. As to the kind of experiment: Antiviral activity against HIV1 subtype B isolate ADA infected in human PBMC after 48 to 72 hrs by MTS assay. The series is classed as functional, organism-based. The note with it: Human immunodeficiency virus 1, isolate ADA. The essentials:
as §2

The test system of series [22] is PBMC. In words: Cellular uptake in human PBMC at 0.1 uM assessed as TFV-diphosphate after 24 hrs by MS/MS analysis. Format: ADME, cell-based. An outline of the steps: as §4
The test system of series [23] is PBMC. In words: Cellular uptake in PHA/IL-2-stimulated human PBMC at 0.1 uM assessed as TFV-diphosphate after 24 hrs by MS/MS analysis. The series is classed as ADME, cell-based. The essentials: as §1
Series [24] relates to PBMC. In words: Cellular uptake in PHA/IL-2-stimulated human PBMC at 1 uM after 24 hrs by MS/MS analysis. Format: ADME, cell-based. As to conditions: BLD = below limit of detection. An outline of the steps:
as §3

For series [25], the system named is PBMC. In words: Cellular uptake in human PBMC at 10 uM after 24 hrs by MS/MS analysis. The series is classed as ADME, cell-based. An outline of the steps:
as §4

Consider `CCCCCCCCCCCCCCCCOCCCOP(=O)(O)CO[C@H](C)Cn1cnc2c(N)ncnc21` [TENOFOVIR EXALIDEX], for which the Drug uptake is 0.07 pmol/10^6 cells in series [1]; “BLD” in series [2]; 1.9 pmol/10^6 cells in series [5]; 0.07 pmol/10^6 cells in series [8]; “BLD” in series [9]; “BLD” in series [12]. Further, the Drug uptake entry in series [13] was “BLD”; in series [14], 0.07 pmol/10^6 cells; in [17], “BLD”; in series [19], 0.05 pmol/10^6 cells; in series [22], 0.07 pmol/10^6 cells; in series [23], 0.25 pmol/10^6 cells. In addition, the EC50 in [3] turned out to be 2.8 nM; in series [4], 3.1 nM; in series [6], 2.8 nM; in series [7], 1.5 nM; in [10], 5 nM; in series [11] it was 5 nM. Moreover, the EC50 was 4.6 nM in series [15]; 16 nM in [16]; 1.5 nM in series [18]; 3.1 nM in series [20]; 1.5 nM in [21].
As to `C[C@H](Cn1cnc2c(N)ncnc21)OCP(=O)(O)O` [TENOFOVIR ANHYDROUS], the Drug uptake entry was “BLD” in series [24] and 0.11 pmol/10^6 cells in [25].

Usually EC50 stands for the concentration needed to bring the measured effect to its halfway point.
